According to ChEMBL document CHEMBL1828544, “Structural modification of honokiol, a biphenyl occurring in Magnolia officinalis: the evaluation of honokiol analogues as inhibitors of angiogenesis and for their cytotoxicity and structure-activity relationship” (J Med Chem, 2011):
pIC50: −log10 of the molar value. The source made the active and inactive calls. The calls are words filed in the database; no cut-off is given here.

Key:
Danio rerio [1] = species on record: Danio rerio; test: Antiangiogenic activity in fli-1:enhanced GFP expressing transgenic zebrafish embryo assessed as inhibition of neovacularisation at 10 uM after 24 hrs relative to control; format: functional
Method in brief: (§1)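 fli-1:EGFP transgenic zebrafish embryos sorted at about 6 hpf (6 per well), exposed in embryo water to compound at 5–40 μM for 24 h. Then anesthetized with 0.05% 2-phenoxyethanol, photographed and quantified.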

Danio rerio [2] = species on record: Danio rerio; test: Antiangiogenic activity in fli-1:enhanced GFP expressing transgenic zebrafish embryo assessed as inhibition of neovacularisation at 20 uM after 24 hrs relative to control; format: functional; method in brief: as §1
A549 = test: Antiproliferative activity against human A549 cells after 24 hrs by MTT assay; format: functional, cell-based; conditions: A549, 24 h
Method in brief: (§2)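 Cells (5 × 10^3/well) kept at 37 °C, 5% CO2 and treated with varied compound concentrations for 24 h. MTT given for a further 3 h, precipitate dissolved in DMSO, absorbance taken at 570 nm. IC50 calculated from percentage growth relative to untreated control.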

[3] = Antiproliferative activity against mouse LL/2 cells after 24 hrs by MTT assay; format: functional, cell-based; conditions: Lewis lung carcinoma; method in brief: as §2
HUVEC = test: Antiproliferative activity against human HUVEC cells after 24 hrs by MTT assay; format: functional, cell-based
Method in brief: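 Primary HUVECs grown on gelatin in M-199 with 20% FBS, 10 ng/mL bFGF, 2 ng/mL VEGF, 5% CO2, 37 °C. Cells (5 × 10^3/well) exposed to a range of compound concentrations for 24 h. MTT added for 3 h, formazan dissolved in DMSO, absorbance read at 570 nm. IC50 from percentage growth versus untreated control.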

HepG2 = test: Antiproliferative activity against human HepG2 cells after 24 hrs by MTT assay; format: functional, cell-based; conditions: HepG2, 24 h; method in brief: as §2
Danio rerio [4] = species on record: Danio rerio; test: Antiangiogenic activity in fli-1:enhanced GFP expressing transgenic zebrafish embryo assessed as inhibition of neovacularisation at 5 uM after 24 hrs relative to control; format: functional; method in brief: as §1
Danio rerio [5] = species on record: Danio rerio; test: Antiangiogenic activity in fli-1:enhanced GFP expressing transgenic zebrafish embryo assessed as inhibition of neovacularisation at 40 uM after 24 hrs relative to control; format: functional; method in brief: as §1

| pIC50 (A549) | pIC50 (HepG2) | Structure (SMILES) | inhibition (INH) (Danio rerio [1]) | inhibition (INH) (Danio rerio [2]) | pIC50 [3] | pIC50 (HUVEC) | inhibition (Danio rerio [4]) | inhibition (INH) (Danio rerio [5]) | inhibition (INH) (Danio rerio [4]) | inhibition (Danio rerio [1]) |
| --- | --- | --- | --- | --- | --- | --- | --- | --- | --- | --- |
| < 4.00 | 4.21 | C=CCc1ccc(O)c(-c2cccc([N+](=O)[O-])c2)c1 | <25% | <25% | 4.21 | 4.10 | inactive |  |  |  |
| 4.14 | 4.23 | C=CCc1cc(-c2cccc(C(F)(F)F)c2)ccc1O |  |  | 4.18 | 4.12 |  |  |  |  |
| 4.37 | 4.27 | C=CCc1cc(C=O)c(OC)c(-c2ccc(OC)c(CC=C)c2)c1 | <25% | <25% | 4.39 | 4.41 |  | <25% | <25% |  |
| 4.12 | 4.05 | C=CCc1ccc(O)c(-c2ccc(O)cc2)c1 | <25% | <25% | < 4.00 | 4.19 | inactive |  |  |  |
| < 4.00 | < 4.00 | C=CCc1cc(-c2cccc([N+](=O)[O-])c2)ccc1O |  |  | < 4.00 | < 4.00 |  |  |  |  |
| < 4.00 | < 4.00 | C=CCc1cc(-c2ccc(OC)cc2OC)ccc1O |  |  | < 4.00 | < 4.00 |  |  |  |  |
| < 4.00 | < 4.00 | C=CCc1cc(-c2cccc(OC)c2)ccc1O |  |  | < 4.00 | < 4.00 |  |  |  |  |
| 4.22 | 4.28 | C=CCc1cc(-c2ccccc2C(F)(F)F)ccc1O | <25% | <25% | 4.22 | 4.09 | inactive | <25% |  |  |
|  | 4.24 | C=CCc1ccc(OC)c(-c2ccc(O)c(CC=C)c2)c1 |  |  | 3.97 | 4.21 |  |  |  |  |
| < 4.00 | < 4.00 | C=CCc1cc(-c2ccccc2)ccc1O |  |  | < 4.00 | < 4.00 |  |  |  |  |
| < 4.04 | 4.16 | C=CCc1ccc(OCC(=O)OCC)c(-c2ccc(OCC(=O)OCC)c(CC=C)c2)c1 |  |  | < 4.04 | < 4.00 |  |  |  |  |
| < 4.00 | < 4.00 | C=CCOc1ccc(-c2ccc(OC)cc2)cc1CC=C |  |  | < 4.00 | < 4.00 |  |  |  |  |
| < 3.91 | < 3.91 | C=CCc1cc(CO)c(O)c(-c2cc(CO)c(O)c(CC=C)c2)c1 |  |  | < 3.91 | < 4.00 |  |  |  |  |
| 4.18 | < 4.00 | C=CCc1cc(-c2cccc(SC)c2)ccc1O |  |  | < 4.00 | < 4.00 |  |  |  |  |
| 4.10 | 4.09 | C=CCc1cc(-c2cccc([N+](=O)[O-])c2)cc(CC=C)c1O | <25% | <25% | 4.25 | < 4.00 | inactive | <25% |  |  |
| < 4.07 | < 4.07 | C=CCc1cc(C=O)c(OCC(=O)OCC)c(-c2ccc(OCC(=O)OCC)c(CC=C)c2)c1 |  |  | 4.58 | 4.06 |  |  |  |  |
| 4.19 | 4.25 | C=CC(C)(C)c1cc(-c2cccc([N+](=O)[O-])c2)ccc1O |  | <25% | 4.35 | 4.11 | inactive | <25% |  | inactive |
| 4.41 | 4.55 | C=CCc1cc(C=O)c(OCC)c(-c2ccc(OCC)c(CC=C)c2)c1 | <25% | <25% | 4.50 | 4.42 | inactive | <25% |  |  |
| < 4.00 | < 4.00 | C=CCOc1ccc(-c2cccc([N+](=O)[O-])c2)cc1CC=C |  |  | < 4.00 | < 4.00 |  |  |  |  |

| pIC50 (A549) | pIC50 (HepG2) | Structure (SMILES) | inhibition (INH) (Danio rerio [1]) | inhibition (INH) (Danio rerio [2]) | pIC50 [3] | pIC50 (HUVEC) | inhibition (Danio rerio [4]) | inhibition (INH) (Danio rerio [5]) | inhibition (INH) (Danio rerio [4]) | inhibition (Danio rerio [1]) |
| --- | --- | --- | --- | --- | --- | --- | --- | --- | --- | --- |
| 4.12 | 4.16 | C=CCc1cc(-c2ccc(OC)cc2)cc(CC=C)c1O | <25% | <25% | 4.22 | < 4.00 | inactive | <25% |  |  |
| < 3.91 | < 3.91 | C=CCc1ccc(OCC)c(-c2ccc(OCC)c(CC=C)c2)c1 |  |  | < 3.91 | < 4.00 |  |  |  |  |
| < 4.00 | < 4.00 | C=CCc1cc(-c2ccc(OC)cc2)ccc1O |  |  | < 4.00 | < 4.00 |  |  |  |  |
| < 3.87 | < 3.87 | C=CCc1cc(CO)c(O)c(-c2ccc(O)c(CC=C)c2)c1 |  |  | < 3.87 | < 4.00 |  |  |  |  |
| < 4.00 | < 4.00 | C=CCc1cc(-c2ccc(OC)c(OC)c2)ccc1O |  |  | < 4.00 | < 4.00 |  |  |  |  |
| < 4.00 | < 4.00 | C=CCc1cc(-c2cccc([N+](=O)[O-])c2)ccc1OC |  |  | < 4.00 | < 4.00 |  |  |  |  |
|  | < 3.87 | C=CCc1ccc(OC)c(-c2ccc(OC)c(CC=C)c2)c1 |  |  | < 3.87 | < 4.00 |  |  |  |  |
| 4.12 | 4.22 | C=CCc1cc(-c2ccc(C(F)(F)F)cc2)ccc1O | <25% | <25% | 4.13 | 4.13 | inactive | <25% |  |  |
| 4.02 | < 4.00 | C=CCc1ccc(OC)c(-c2ccc(OC)cc2)c1 |  |  | 4.15 | < 4.00 |  |  |  |  |
| < 3.94 | < 3.94 | C=CCc1ccc(OC(C)C)c(-c2ccc(OC(C)C)c(CC=C)c2)c1 |  |  | < 3.94 | < 4.00 |  |  |  |  |
| < 4.00 | < 4.00 | C=CCc1cc(-c2cc(F)cc(F)c2)ccc1O | <25% | <25% | 4.11 | 4.10 |  | <25% | <25% |  |
| < 4.00 | 4.05 | C=CCc1cc(-c2ccc(C(F)(F)F)cc2)ccc1OC |  |  | 4.10 | < 4.00 |  |  |  |  |
| < 4.00 | < 4.00 | C=CCc1cc(-c2ccc(F)cc2)ccc1O |  |  | < 4.00 | < 4.00 |  |  |  |  |
| < 4.00 | < 4.00 | C=CCc1cc(-c2ccc(OC)cc2)ccc1OC |  |  | < 4.00 | < 4.00 |  |  |  |  |
| < 3.94 | < 3.94 | C=CCc1ccc(OCCC)c(-c2ccc(OCCC)c(CC=C)c2)c1 |  |  | < 3.94 | < 4.00 |  |  |  |  |
| 4.37 | 4.32 | C=CCc1ccc(O)c(-c2ccc(OC(C)C)c(CC=C)c2)c1 | <25% | <25% | 4.31 | 4.15 | inactive |  |  |  |
| 4.27 | 4.20 | C=CCc1ccc(OC(C)C)c(-c2ccc(O)c(CC=C)c2)c1 | <25% | <25% | 4.32 | 4.18 |  | <25% | <25% |  |
| < 4.00 | 4.22 | C=CCc1cc(-c2cccc(NC(C)=O)c2)ccc1OC |  |  | 4.19 | < 4.00 |  |  |  |  |
| < 4.00 | 4.04 | C=CC(C)(C)c1cc(-c2ccc(OC)cc2)ccc1O |  |  | < 4.00 | < 4.00 |  |  |  |  |

| Structure (SMILES) | pIC50 (A549) | pIC50 (HepG2) | inhibition (INH) (Danio rerio [1]) | inhibition (INH) (Danio rerio [2]) | pIC50 [3] | pIC50 (HUVEC) | inhibition (Danio rerio [4]) | inhibition (INH) (Danio rerio [5]) | inhibition (INH) (Danio rerio [4]) | inhibition (Danio rerio [1]) |
| --- | --- | --- | --- | --- | --- | --- | --- | --- | --- | --- |
| C=CCc1ccc(O)c(-c2ccc(OCC)c(CC=C)c2)c1 | 4.29 | 4.13 |  |  | 4.21 | 4.17 |  |  |  |  |
| C=CCc1ccc(OC)c(-c2cccc([N+](=O)[O-])c2)c1 | < 4.00 | < 4.00 |  |  | 4.05 | < 4.00 |  |  |  |  |
| C=CCc1ccc(OCCC)c(-c2ccc(O)c(CC=C)c2)c1 | 4.27 | 4.30 | <25% | <25% | 4.34 | 4.13 | inactive | <25% |  |  |
| C=CCc1ccc(O)c(-c2ccc(OCCC)c(CC=C)c2)c1 | 4.08 | < 3.89 |  |  | 4.19 | 4.05 |  |  |  |  |
| C=CCc1ccc(OCC)c(-c2ccc(O)c(CC=C)c2)c1 | 4.09 | 4.15 |  |  | 4.17 | 4.17 |  |  |  |  |
